Measurements from ChEMBL document CHEMBL2034936, “Discovery and extensive in vitro evaluations of NK-HDAC-1: a chiral histone deacetylase inhibitor as a promising lead” (J Med Chem, 2012).
Calls of active or inactive are those of the source. The rule behind the calls is not given here.

Columns and labels:
BT-549 = experiment: cells; format: functional; conditions: Homo sapiens, BT-549, 72 h
M14 = experiment: cells; format: functional; conditions: Homo sapiens, M14, 72 h
cells = format: functional; conditions: Homo sapiens, Hs-578T, 72 h
SNB-75 = experiment: Growth inhibition of human SNB75 cells after 72 hrs by MTS assay; format: functional; conditions: SNB-75, 72 h
[1] = Half life in artificial intestinal fluid; format: physicochemical
Cytochrome P450 3A4 = Cytochrome P450 3A4 (Homo sapiens, UniProt P08684); experiment: Inhibition of human CYP3A4; format: ADME
Chain of Cytochrome P450 3A4 (P08684 whole entry): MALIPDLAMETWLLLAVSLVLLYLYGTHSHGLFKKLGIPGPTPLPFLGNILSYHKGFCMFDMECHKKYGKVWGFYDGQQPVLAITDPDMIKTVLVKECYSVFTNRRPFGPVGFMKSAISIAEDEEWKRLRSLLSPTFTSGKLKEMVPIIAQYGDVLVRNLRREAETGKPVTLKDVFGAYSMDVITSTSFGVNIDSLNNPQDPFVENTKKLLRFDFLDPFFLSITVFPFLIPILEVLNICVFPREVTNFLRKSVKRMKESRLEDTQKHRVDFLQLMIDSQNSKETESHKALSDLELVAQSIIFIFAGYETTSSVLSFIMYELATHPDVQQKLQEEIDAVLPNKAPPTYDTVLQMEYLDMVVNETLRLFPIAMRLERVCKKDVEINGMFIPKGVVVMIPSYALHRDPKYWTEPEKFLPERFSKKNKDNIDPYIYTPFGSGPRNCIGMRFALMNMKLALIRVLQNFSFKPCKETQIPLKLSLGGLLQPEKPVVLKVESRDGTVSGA

[2] = Half life in mouse liver microsomes; format: ADME, Microsome
MOLT-4 = experiment: Growth inhibition of human MOLT4 cells after 72 hrs by MTS assay; format: functional; conditions: MOLT-4, 72 h
SNB-19 = experiment: cells; format: functional; conditions: Homo sapiens, SNB-19, 72 h
[3] = Apparent permeability from apical to basolateral side in human Caco2 cells at 10 uM; format: ADME, cell-based; conditions: Caco-2
Procedure, shortened: (§1)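 Caco-2 monolayers, test compound at 10 μM. Apparent permeability measured in both directions, apical to basolateral and basolateral to apical. Efflux ratio = P_app B to A / P_app A to B. Run by a contract lab following published methods. Mean of three independent triplicate experiments.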

SF-295 = experiment: cells; format: functional; conditions: Homo sapiens, SF-295, 72 h
[4] = Apparent permeability from basolateral to apical side in human Caco2 cells at 10 uM; format: ADME, cell-based; conditions: Caco-2
Procedure, shortened: as §1

MCF7 = experiment: cells; format: functional; conditions: Homo sapiens, MCF7, 48 h
UO-31 = experiment: cells; format: functional; conditions: Homo sapiens, UO-31, 72 h
MDA-MB-468 = experiment: cells; format: functional; conditions: Homo sapiens, MDA-MB-468, 72 h
PC-3 = experiment: cells; format: functional; conditions: Homo sapiens, PC-3, 72 h
U-251 = experiment: cells; format: functional; conditions: Homo sapiens, U-251, 72 h
[5] = molecular target: T1, Histone deacetylase (Homo sapiens) (UniProt Q13547+O15379+Q9UBN7+Q92769+Q9UQL6+Q8WUI4+Q9BY41+Q96DB2+P56524+Q9UKV0+Q969S8); experiment: Inhibition of HDAC in human MDA-MB-231 cells assessed as stimulation of histone H3 acetylation at 0.5 uM by Western blot; format: cell-based; conditions: TDE = time-dependent effect
Procedure, shortened: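 Time course in MDA-MB-231 cells at 0.5 μM, sampled from 3 h up to 24 h. Lysed in RIPA (pH 7.5, protease and phosphatase inhibitors) at 4 °C, then 60 μg protein run on SDS-PAGE. Western blot with anti-acetyl-histone H3 and ECL detection.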

Malme-3M = experiment: cells; format: functional; conditions: Homo sapiens, 72 h
NCI-H226 = experiment: cells; format: functional; conditions: Homo sapiens, NCI-H226, 72 h
OVCAR-4 = experiment: cells; format: functional; conditions: Homo sapiens, OVCAR-4, 72 h
HT-29 = experiment: Growth inhibition of human HT-29 cells after 72 hrs by MTS assay; format: functional; conditions: HT-29, 72 h
Histone deacetylase = experiment: Inhibition of HDAC in human HeLa cell nuclear extracts using Ac-Arg-Gly-Lys(Ac)-AMC substrate by fluorimetry; format: protein assay
K562 = experiment: cells; format: functional; conditions: Homo sapiens, K562, 72 h
SK-OV-3 = experiment: cells; format: functional; conditions: Homo sapiens, SK-OV-3, 72 h
[6] = Half life in mouse plasma; format: ADME, cell-free
A549 = experiment: cells; format: functional; conditions: Homo sapiens, A549, 72 h
MDA-MB-231 = experiment: cells; format: functional; conditions: Homo sapiens, MDA-MB-231, 72 h
SR = experiment: Growth inhibition of human SR cells after 72 hrs by MTS assay; format: functional
LOX IMVI = experiment: cells; format: functional; conditions: Homo sapiens, 72 h
T47D = experiment: cells; format: functional; conditions: Homo sapiens, 72 h
NCI-H23 = experiment: cells; format: functional; conditions: Homo sapiens, NCI-H23, 72 h
CCRF-CEM = experiment: Growth inhibition of human CCRF-CEM cells after 72 hrs by MTS assay; format: functional
SK-MEL-5 = experiment: cells; format: functional; conditions: Homo sapiens, SK-MEL-5, 72 h
TK-10 = experiment: cells; format: functional; conditions: Homo sapiens, TK-10, 72 h
HL-60(TB) = experiment: cells; format: functional; conditions: Homo sapiens, HL-60, 72 h
in vitro = conditions: human, MCF10A cells
ACHN = experiment: cells; format: functional; conditions: Homo sapiens, 72 h
[7] = Half life in artificial gastric fluid; format: physicochemical
SK-MEL-2 = experiment: cells; format: functional; conditions: Homo sapiens, SK-MEL-2, 72 h
DU-145 = experiment: cells; format: functional; conditions: Homo sapiens, DU-145, 72 h
OVCAR-5 = experiment: Growth inhibition of human OVCAR5 cells after 72 hrs by MTS assay; format: functional; conditions: OVCAR-5, 72 h
NCI-H322M = experiment: Growth inhibition of human NCI-H322M cells after 72 hrs by MTS assay; format: functional
SK-MEL-28 = experiment: cells; format: functional; conditions: Homo sapiens, SK-MEL-28, 72 h
786-0 = experiment: cells; format: functional; conditions: Homo sapiens, 786-0, 72 h
NCI-H460 = experiment: Growth inhibition of human NCI-H460 cells after 72 hrs by MTS assay; format: functional; conditions: NCI-H460, 72 h
[8] = molecular target: T1, Histone deacetylase (Homo sapiens); experiment: Inhibition of HDAC in human MDA-MB-231 cells assessed as stimulation of histone H3 acetylation at 0.1 uM incubated for 24 hrs by Western blot; format: cell-based
Procedure, shortened: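 MDA-MB-231 cells in 35-mm dishes, dosed 24 h at graded concentrations, then trypsinized and PBS-washed. Lysed in RIPA (50 mM Tris-HCl pH 7.5, protease and phosphatase inhibitors) for 30 min at 4 °C, then cleared at 12,000g. Lysate, 60 μg protein by BCA, run on SDS-PAGE and PVDF. Blotted with anti-acetyl-histone H3 and HRP anti-rabbit, read by ECL.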

CC(C)[C@@H](c1nc2ccccc2o1)n1cc(/C=C/C(=O)NO)nn1
GI50 (BT-549): 52 nM
GI50 (M14): 180 nM
GI50 (cells): 580 nM
GI50 (SNB-75): 250 nM
half-life [1]: > 24 h
INH (Cytochrome P450 3A4): 31.9 µM
half-life [2]: 3.25 h
GI50 (MOLT-4): 72 nM
GI50 (SNB-19): 430 nM
Papp A→B at 10 µM [3]: 6.61 ×10⁻⁶ cm/s
GI50 (SF-295): 120 nM
Papp B→A at 10 µM [4]: 7.61 ×10⁻⁶ cm/s
GI50 (MCF7): 180 nM
GI50 (UO-31): 60 nM
GI50 (MDA-MB-468): 150 nM
GI50 (PC-3): 120 nM
GI50 (U-251): 180 nM
inhibition [5]: tde
GI50 (Malme-3M): 16 nM
GI50 (NCI-H226): 540 nM
GI50 (OVCAR-4): 700 nM
GI50 (HT-29): 79 nM
IC50 (Histone deacetylase): 7 nM
GI50 (K562): 88 nM
GI50 (SK-OV-3): 140 nM
half-life [6]: 32 h
GI50 (A549): 160 nM
GI50 (MDA-MB-231): 520 nM
GI50 (SR): 90 nM
GI50 (LOX IMVI): 44 nM
GI50 (T47D): 51 nM
GI50 (NCI-H23): 140 nM
GI50 (CCRF-CEM): 110 nM
GI50 (SK-MEL-5): 100 nM
GI50 (TK-10): 44 nM
GI50 (HL-60(TB)): 190 nM
GI50 at 48 h (in vitro): 1600 nM
GI50 (ACHN): 210 nM
half-life [7]: 9.4 h
GI50 (SK-MEL-2): 87 nM
GI50 (DU-145): 160 nM
GI50 (OVCAR-5): 140 nM
GI50 (NCI-H322M): 140 nM
GI50 (SK-MEL-28): 220 nM
GI50 (786-0): 170 nM
GI50 (NCI-H460): 150 nM
inhibition [8]: Active
